These results are taken from ChEMBL document CHEMBL1131417, “Characterization of novel N,N'-disubstituted piperazines as sigma receptor ligands” (J Med Chem, 1998).

One assay deals with Sigma 2 receptor. The assay is described as follows: Binding affinity was tested against sigma-2 receptor site in presence of dextrallorphan in rat liver membranes. In kind it is cell membranes, Membrane. The method, boiled down:
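Rat liver membranes (160 μg protein) incubated with 5 nM [3H]DTG plus 1 μM dextrallorphan to mask σ-1 sites, in Tris-HCl pH 8.0, 120 min at 25 °C. Twelve competitor concentrations spanning 0.05–10 000 nM or 0.5–100 000 nM. IC50 from iterative curve fit, converted to apparent Ki by Cheng–Prusoff. Mean ± SEM of 2–3 experiments, each in duplicate.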
One may read the Ki as the dissociation constant of the complex between target and ligand, obtained from inhibition or displacement. Turning to `COc1ccc(CCN2CCN(C(=O)Cc3ccc(OC)cc3)CC2)cc1`, the Ki came out at 744 nM.

Turning to `NCCN1CCN(CCCc2ccccc2)CC1`, the inhibition constant (Ki) amounted to 188 nM.

Turning to `COc1ccccc1CCN1CCN(CCc2ccccc2OC)CC1`, the inhibitory constant (Ki) stood at 17 nM.

As to `O=C(Cc1ccccc1[N+](=O)[O-])N1CCN(CCCc2ccccc2)CC1`, the inhibition constant Ki came to 76 nM.

For `CC(C)(C)OC(=O)NCCC(=O)N1CCN(CCCc2ccccc2)CC1`, the Ki is 4560 nM.

Consider `O=[N+]([O-])c1cccc(CCN2CCN(CCCc3ccccc3)CC2)c1`, for which the Ki was 9.4 nM.

Regarding `CC(C)(C)OC(=O)NCCCC(=O)N1CCN(CCCc2ccccc2)CC1`, the inhibitory constant (Ki) was determined as 126 nM.

With `COc1ccc(CC(=O)N2CCN(CCCc3ccccc3)CC2)cc1`, the Ki is 464 nM.

As to `NCC(=O)N1CCN(CCCc2ccccc2)CC1`, the inhibition constant (Ki) is 303 nM.

For `COc1cccc(CCN2CCN(CCc3cccc(OC)c3)CC2)c1`, the inhibition constant Ki was found to be 29 nM.

Regarding `COc1ccccc1CC(=O)N1CCN(CCCc2ccccc2)CC1`, the inhibition constant (Ki) came out at 294 nM.

As for `O=C(Cc1cccc([N+](=O)[O-])c1)N1CCN(CCCc2ccccc2)CC1`, the Ki stood at 65 nM.

Consider `COc1cccc(CCN2CCN(CCCc3ccccc3)CC2)c1`, for which the inhibition constant Ki was 10 nM.

As for `Nc1ccc(CCN2CCN(CCCc3ccccc3)CC2)cc1`, the Ki stood at 14 nM.

Take `NCCCC(=O)N1CCN(CCCc2ccccc2)CC1`: the Ki worked out at 3840 nM.

Take `COc1ccccc1CCN1CCN(CCCc2ccccc2)CC1`: the inhibition constant Ki was determined as 7.5 nM.

In the case of `O=C(Cc1ccc(Cl)c(Cl)c1)N1CCN(CCCc2ccccc2)CC1`, the Ki was 78 nM.

For `COc1ccc(CCN2CCN(CCc3ccc(OC)cc3)CC2)cc1`, the inhibition constant Ki came to 99 nM.

In the case of `COc1cccc(CC(=O)N2CCN(CCCc3ccccc3)CC2)c1`, the Ki was 206 nM.

Turning to `O=[N+]([O-])c1ccc(CCN2CCN(CCCc3ccccc3)CC2)cc1`, the Ki was 25 nM.

With `COc1ccc(CCN2CCN(CCCc3ccccc3)CC2)cc1`, the inhibitory constant (Ki) was 29 nM.

On to `Nc1ccccc1CCN1CCN(CCCc2ccccc2)CC1`, for which the Ki came to 18 nM.

As to `O=C(Cc1ccc([N+](=O)[O-])cc1)N1CCN(CCCc2ccccc2)CC1`, the Ki was 167 nM.

Take `NCCC(=O)N1CCN(CCCc2ccccc2)CC1`: the Ki came to 1780 nM.

Regarding `COc1ccccc1CCN1CCN(C(=O)Cc2ccccc2OC)CC1`, the inhibition constant (Ki) is > 10 nM.

`Clc1ccc(CCN2CCN(CCCc3ccccc3)CC2)cc1Cl`: the inhibitory constant (Ki) came out at 39 nM.

Take `NCCCCN1CCN(CCCc2ccccc2)CC1`: the Ki was found to be 999 nM.

For the compound `NCCCN1CCN(CCCc2ccccc2)CC1`, the inhibition constant (Ki) was found to be 2000 nM.

For the compound `O=[N+]([O-])c1ccccc1CCN1CCN(CCCc2ccccc2)CC1`, the Ki was found to be 4.9 nM.

Turning to `Nc1cccc(CCN2CCN(CCCc3ccccc3)CC2)c1`, the Ki turned out to be 37 nM.

Another assay relates to Sigma 2 receptor. The assay is described as follows: Binding affinity was tested against sigma-2 receptor in presence of dextrallorphan in rat liver membranes; NA =data not available. In kind it is cell membranes, Membrane. A digest of the protocol:
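Rat liver membranes (160 μg protein) were incubated with 5 nM [3H]DTG plus 1 μM dextrallorphan to mask σ-1 sites, in Tris-HCl pH 8.0, for 120 min at 25 °C. Twelve competitor concentrations spanned 0.05–10 000 nM or 0.5–100 000 nM. IC50 from curve fitting was converted to Ki by Cheng-Prusoff. Values are the mean ± SEM of 2–3 experiments, each run in duplicate.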
As for `COc1cccc(CCN2CCN(C(=O)Cc3cccc(OC)c3)CC2)c1`, the Ki result is listed as “Not Active”.
